Key:
Fibroblast = test: Incucyte cell viability with human fibroblast; format: toxicity, cell-based; conditions: 10 µM, compound concentration 10 uM; note: filed as whole numbers so only -1 and 0 and 1 occur
U2OS = test: Multiplex assay against U2OS; format: toxicity, cell-based; conditions: human
Outline: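 Live cells were stained at seeding with Hoechst33342, BioTracker Green Microtubule Cytoskeleton Dye, MitoTracker Red and Annexin V Alexa Fluor 680. Following compound addition, they were imaged on a CQ1 microscope at 37°C and 5% CO2 and gated by CellPathfinder machine learning into Hoechst high-intensity objects or normal cells, with normal cells split into healthy, pyknosed or fragmented nuclei and pyknosed cells into mitotic or apoptotic. Tubulin, mitochondrial-mass and membrane-permeability phenotypes are per cents of healthy-nucleus cells.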

[1] = 12 h, 1 µM, compound concentration 1 uM, replicate 1
[2] = 12 h, 1 µM, compound concentration 1 uM, replicate 2
[3] = 12 h, 10 µM, compound concentration 10 uM, replicate 1
[4] = 12 h, 10 µM, compound concentration 10 uM, replicate 2
[5] = 24 h, 1 µM, compound concentration 1 uM, replicate 1
[6] = 24 h, 1 µM, compound concentration 1 uM, replicate 2
[7] = 24 h, 10 µM, compound concentration 10 uM, replicate 1
[8] = 24 h, 10 µM, compound concentration 10 uM, replicate 2
[9] = 48 h, 1 µM, compound concentration 1 uM, replicate 1
[10] = 48 h, 1 µM, compound concentration 1 uM, replicate 2
[11] = 48 h, 10 µM, compound concentration 10 uM, replicate 1
[12] = 48 h, 10 µM, compound concentration 10 uM, replicate 2

C[C@@H](Oc1cc(-n2cnc3ccc(CN4CCN(C)CC4)cc32)sc1C(N)=O)c1ccccc1C(F)(F)F [GSK-461364]
Growth Rate (Fibroblast; 0 h, replicate number 2, timepoint 0 hours): 0
Growth Rate (Fibroblast; 6 h, replicate number 1, timepoint 6 hours): 0
Growth Rate (Fibroblast; 6 h, replicate number 2, timepoint 6 hours): 1
Growth Rate (Fibroblast; 12 h, replicate number 1, timepoint 12 hours): 0
Growth Rate (Fibroblast; 18 h, replicate number 1, timepoint 18 hours): 0
Growth Rate (Fibroblast; 24 h, replicate number 1, timepoint 24 hours): 0
Population Apoptotic (%) (U2OS; [1]): 55%
Population Fragmented Nuclei (%) (U2OS; [1]): 13%
Population Healthy Nuclei (%) (U2OS; [1]): 70%
Population Hoechst High Intensity Objects (%) (U2OS; [1]): 7%
Population Membrane Permeable-Phenotype (%) (U2OS; [1]): 7%
Population Mitochondria Different-Phenotype (%) (U2OS; [1]): 60%
Population Mitotic Cells (%) (U2OS; [1]): 45%
Population Normal (%) (U2OS; [1]): 92%
Population Pyknosed Nuclei (%) (U2OS; [1]): 15%
Population Tubulin-Different-Phenotype (%) (U2OS; [1]): 84%
Total Cell Count (U2OS; [1]): 153
Population Apoptotic (%) (U2OS; [2]): 12%
Population Fragmented Nuclei (%) (U2OS; [2]): 12%
Population Healthy Nuclei (%) (U2OS; [2]): 71%
Population Hoechst High Intensity Objects (%) (U2OS; [2]): 4%
Population Membrane Permeable-Phenotype (%) (U2OS; [2]): 12%
Population Mitochondria Different-Phenotype (%) (U2OS; [2]): 35%
Population Mitotic Cells (%) (U2OS; [2]): 87%
Population Normal (%) (U2OS; [2]): 95%
Population Pyknosed Nuclei (%) (U2OS; [2]): 16%
Population Tubulin-Different-Phenotype (%) (U2OS; [2]): 30%
Population Apoptotic (%) (U2OS; [3]): 58%
Population Fragmented Nuclei (%) (U2OS; [3]): 14%
Population Healthy Nuclei (%) (U2OS; [3]): 40%
Population Hoechst High Intensity Objects (%) (U2OS; [3]): 9%
Population Membrane Permeable-Phenotype (%) (U2OS; [3]): 81%
Population Mitochondria Different-Phenotype (%) (U2OS; [3]): 100%
Population Mitotic Cells (%) (U2OS; [3]): 41%
Population Normal (%) (U2OS; [3]): 90%
Population Pyknosed Nuclei (%) (U2OS; [3]): 44%
Population Tubulin-Different-Phenotype (%) (U2OS; [3]): 100%
Total Cell Count (U2OS; [3]): 137
Population Apoptotic (%) (U2OS; [4]): 40%
Population Fragmented Nuclei (%) (U2OS; [4]): 13%
Population Healthy Nuclei (%) (U2OS; [4]): 55%
Population Membrane Permeable-Phenotype (%) (U2OS; [4]): 71%
Population Mitotic Cells (%) (U2OS; [4]): 59%
Population Pyknosed Nuclei (%) (U2OS; [4]): 31%
Population Apoptotic (%) (U2OS; [5]): 78%
Population Fragmented Nuclei (%) (U2OS; [5]): 16%
Population Healthy Nuclei (%) (U2OS; [5]): 65%
Population Hoechst High Intensity Objects (%) (U2OS; [5]): 6%
Population Membrane Permeable-Phenotype (%) (U2OS; [5]): 8%
Population Mitochondria Different-Phenotype (%) (U2OS; [5]): 65%
Population Mitotic Cells (%) (U2OS; [5]): 21%
Population Normal (%) (U2OS; [5]): 93%
Population Pyknosed Nuclei (%) (U2OS; [5]): 17%
Population Tubulin-Different-Phenotype (%) (U2OS; [5]): 91%
Population Apoptotic (%) (U2OS; [6]): 50%
Population Fragmented Nuclei (%) (U2OS; [6]): 14%
Population Healthy Nuclei (%) (U2OS; [6]): 68%
Population Hoechst High Intensity Objects (%) (U2OS; [6]): 4%
Population Membrane Permeable-Phenotype (%) (U2OS; [6]): 18%
Population Mitochondria Different-Phenotype (%) (U2OS; [6]): 35%
Population Mitotic Cells (%) (U2OS; [6]): 50%
Population Normal (%) (U2OS; [6]): 95%
Population Tubulin-Different-Phenotype (%) (U2OS; [6]): 28%
Population Apoptotic (%) (U2OS; [7]): 90%
Population Fragmented Nuclei (%) (U2OS; [7]): 23%
Population Healthy Nuclei (%) (U2OS; [7]): 21%
Population Hoechst High Intensity Objects (%) (U2OS; [7]): 8%
Population Membrane Permeable-Phenotype (%) (U2OS; [7]): 92%
Population Mitochondria Different-Phenotype (%) (U2OS; [7]): 100%
Population Mitotic Cells (%) (U2OS; [7]): 9%
Population Normal (%) (U2OS; [7]): 91%
Population Pyknosed Nuclei (%) (U2OS; [7]): 54%
Population Tubulin-Different-Phenotype (%) (U2OS; [7]): 100%
Total Cell Count (U2OS; [7]): 138
Population Apoptotic (%) (U2OS; [8]): 82%
Population Fragmented Nuclei (%) (U2OS; [8]): 10%
Population Healthy Nuclei (%) (U2OS; [8]): 47%
Population Hoechst High Intensity Objects (%) (U2OS; [8]): 6%
Population Membrane Permeable-Phenotype (%) (U2OS; [8]): 90%
Population Mitotic Cells (%) (U2OS; [8]): 17%
Population Normal (%) (U2OS; [8]): 93%
Population Pyknosed Nuclei (%) (U2OS; [8]): 41%
Population Apoptotic (%) (U2OS; [9]): 71%
Population Fragmented Nuclei (%) (U2OS; [9]): 22%
Population Healthy Nuclei (%) (U2OS; [9]): 51%
Population Hoechst High Intensity Objects (%) (U2OS; [9]): 10%
Population Membrane Permeable-Phenotype (%) (U2OS; [9]): 18%
Population Mitochondria Different-Phenotype (%) (U2OS; [9]): 57%
Population Mitotic Cells (%) (U2OS; [9]): 28%
Population Normal (%) (U2OS; [9]): 89%
Population Pyknosed Nuclei (%) (U2OS; [9]): 25%
Population Tubulin-Different-Phenotype (%) (U2OS; [9]): 85%
Total Cell Count (U2OS; [9]): 246
Population Apoptotic (%) (U2OS; [10]): 47%
Population Fragmented Nuclei (%) (U2OS; [10]): 10%
Population Healthy Nuclei (%) (U2OS; [10]): 68%
Population Hoechst High Intensity Objects (%) (U2OS; [10]): 5%
Population Membrane Permeable-Phenotype (%) (U2OS; [10]): 27%
Population Mitochondria Different-Phenotype (%) (U2OS; [10]): 25%
Population Mitotic Cells (%) (U2OS; [10]): 52%
Population Normal (%) (U2OS; [10]): 94%
Population Pyknosed Nuclei (%) (U2OS; [10]): 20%
Population Tubulin-Different-Phenotype (%) (U2OS; [10]): 30%
Total Cell Count (U2OS; [10]): 128
Population Apoptotic (%) (U2OS; [11]): 98%
Population Fragmented Nuclei (%) (U2OS; [11]): 27%
Population Healthy Nuclei (%) (U2OS; [11]): 14%
Population Hoechst High Intensity Objects (%) (U2OS; [11]): 11%
Population Membrane Permeable-Phenotype (%) (U2OS; [11]): 100%
Population Mitochondria Different-Phenotype (%) (U2OS; [11]): 94%
Population Mitotic Cells (%) (U2OS; [11]): 1%
Population Normal (%) (U2OS; [11]): 88%
Population Pyknosed Nuclei (%) (U2OS; [11]): 58%
Population Tubulin-Different-Phenotype (%) (U2OS; [11]): 100%
Total Cell Count (U2OS; [11]): 138
Population Apoptotic (%) (U2OS; [12]): 82%
Population Fragmented Nuclei (%) (U2OS; [12]): 20%
Population Healthy Nuclei (%) (U2OS; [12]): 43%
Population Hoechst High Intensity Objects (%) (U2OS; [12]): 8%
Population Membrane Permeable-Phenotype (%) (U2OS; [12]): 97%
Population Mitochondria Different-Phenotype (%) (U2OS; [12]): 100%
Population Mitotic Cells (%) (U2OS; [12]): 17%
Population Normal (%) (U2OS; [12]): 91%
Population Pyknosed Nuclei (%) (U2OS; [12]): 36%
Total Cell Count (U2OS; [12]): 108

Source: ChEMBL document CHEMBL4689842, “EUbOPEN Chemogenomics Library wave 1” (2021)
